The record followed here is PubChem BioAssay.

Experiment [1] is described as follows: inhibitors of TNFa-induced NFkB p65 translocation, primary screen, imaging, HUVEC, MLSMR starter and 10KST1 sets (AID 438;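 active = inhibition above 20% together with a positive visual image hit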;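 also: compound added about 3h40 before a 20 min TNFalpha stimulation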;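 as to inhibition: signal is the nuclear over cytoplasmic p65 intensity ratio per well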). The following applies: HUVEC TNFa-induced p65 nuclear translocation; cell count: measured here: nuclei count (cytotoxicity indicator), at 2.08 µM; inhibition: at 2 µM, stronger effect = higher value, 0% TNFa-plus-vehicle, 100% no-TNFa wells.
Experiment [2] can be described thus: inhibitors of mutant huntingtin aggregation, primary screen, imaging, exon1htt(103Q)mCFP cells, high-content imaging (AID 483;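 active = visual image review flags a hit and inhibition of aggregation exceeds 20%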;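 also: compound exposure lasted 3 days before fixation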;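 as to nuclei count: percent of the per-plate median nuclei count of sample wells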). The following applies: exon1htt(103Q)mCFP cell line, aggregate imaging, at 2 µM; inhibition of aggregation: stronger effect = higher value; nuclei count: measured here: cell count, toxicity.
Experiment [3] in a line: inhibitors of E-selectin induction by TNFa, primary screen, imaging, HUVEC, immunofluorescence, MLSMR starter and 10KST1 sets (AID 487;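 active = visually confirmed hit in the image check and inhibition above 20%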;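 as to inhibition: signal is fraction of cell area covered by stained E-selectin grains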;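 as to nuclei count: 100% = median nuclei count of all wells on the same plate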). The following applies: HUVEC TNFalpha-induced E-selectin immunofluorescence imaging, at 2 µM; inhibition: stronger effect = higher value; nuclei count: measured here: cell number, toxicity.
The target in experiment [4] is Voltage-gated potassium channel subunit beta-2 (Rattus norvegicus) (UniProt P62483). The experiment can be described thus: KvBeta enzyme negative modulators, primary screen, biochemical, NADPH fluorescence (AID 622;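 active = fluorescence slope higher than the sample average by over 3 SD, cut at about -0.22 in these data, passing the limit was not always enough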;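 also: slope of raw intensity against log time taken from 70 to 1610 s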). The following applies: recombinant KvBeta, 4-cyanobenzaldehyde reduction, at 10 µM, stronger effect = higher value.
Sequence of Voltage-gated potassium channel subunit beta-2 (Rattus norvegicus) (P62483 whole entry, looked up): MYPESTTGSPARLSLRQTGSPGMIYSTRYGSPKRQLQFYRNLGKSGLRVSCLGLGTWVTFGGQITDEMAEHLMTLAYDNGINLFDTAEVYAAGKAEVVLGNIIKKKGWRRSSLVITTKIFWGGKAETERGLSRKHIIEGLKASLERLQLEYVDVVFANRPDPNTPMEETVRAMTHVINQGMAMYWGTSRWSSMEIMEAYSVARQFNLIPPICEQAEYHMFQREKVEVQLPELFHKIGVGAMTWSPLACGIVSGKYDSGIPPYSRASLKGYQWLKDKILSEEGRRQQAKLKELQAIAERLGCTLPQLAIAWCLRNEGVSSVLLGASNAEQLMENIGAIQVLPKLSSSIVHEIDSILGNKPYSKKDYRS
The target is the same in experiment [5]. Briefly: KvBeta positive modulators, primary screen, biochemical, NADPH fluorescence (AID 623;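 active = NADPH fluorescence slope more negative than the mean of all samples by about 3 SD, 99.7% confidence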;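 also: fluorescence intensity change per second fitted from 20 to 320 s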). Particulars: Recombinant KvBeta, NADPH fluorescence decrease slope, 10 min; at 10 µM; stronger effect = lower value.
The target of experiment [6] is Muscarinic acetylcholine receptor M4 (Homo sapiens) (UniProt P08173). Briefly: compounds altering M4/GIRK thallium flux, either direction, primary screen, M4 allosteric agonist project, cell-based, HEK293 M4/GIRK, BTC-AM (AID 625).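 Also: thallium influx through GIRK channels coupled to M4 in HEK293 cells with BTC-AM dye.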 Particulars: at 10 µM, actives lie on both sides. The procedure, abridged: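 Assay system: HEK293 cells with M4 receptor and GIRK channels / Controls: carbachol and DMSO controls / Schedule: 1 h dye loading, 2 min kinetic read / Technique: kinetic fluorescence with BTC-AM dye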
Sequence of Muscarinic acetylcholine receptor M4 (Homo sapiens) (P08173 whole entry, looked up): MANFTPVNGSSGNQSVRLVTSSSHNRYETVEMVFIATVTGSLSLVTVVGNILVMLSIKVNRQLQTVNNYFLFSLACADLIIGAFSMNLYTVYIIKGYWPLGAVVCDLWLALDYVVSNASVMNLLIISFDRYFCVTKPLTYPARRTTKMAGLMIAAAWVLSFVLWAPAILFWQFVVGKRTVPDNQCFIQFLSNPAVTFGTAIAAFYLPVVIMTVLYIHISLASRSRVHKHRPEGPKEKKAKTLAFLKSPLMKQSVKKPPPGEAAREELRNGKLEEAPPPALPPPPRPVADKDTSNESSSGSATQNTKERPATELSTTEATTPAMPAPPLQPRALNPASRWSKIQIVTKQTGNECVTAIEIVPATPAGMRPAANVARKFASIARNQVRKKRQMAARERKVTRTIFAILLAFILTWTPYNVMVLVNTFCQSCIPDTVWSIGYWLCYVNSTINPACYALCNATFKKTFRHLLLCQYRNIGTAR

A short description of experiment [7]: inhibitors of Sendai virus-induced IRF3 signaling, primary screen, TLR/RLR signaling modifier project, cell-based, Sendai virus stimulus, luciferase, 10K MLSCN set (AID 602276;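 active = inhibition at or above 50% at 10 µM; inactive = inhibition below 50%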;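 also: firefly luciferase from ISG56 promoter only with Renilla not read in this screen; 0% = Sendai virus plus DMSO and 100% = medium plus DMSO without virus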). The following applies: HEK293 RL24 IRF3 luciferase reporter, at 10 µM, stronger effect = higher value. A general note: In a reporter assay the amount or activity of a reporter protein is the signal.

The nature of experiment [8]: inhibitors of poly I:C-induced TLR3 signaling, primary screen, cell-based, poly I:C stimulus, luciferase, 10K MLSCN set (AID 602277;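 active = inhibition of the reporter signal at or above 50%; inactive = inhibition below 50%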). The following applies: HEK293-TLR3 RL24 IRF3 luciferase reporter, at 10 µM, stronger effect = higher value.

Calls of active or inactive are those of the source.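 The calls were made as follows, unless noted: active = fluorescence slope after compound addition differing from the mean of all tested samples at 99.7% confidence, mostly higher but some lower; inactive = the rest.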

The inhibition is the relative decrease from the control value, in per cent. For the compound `Cc1nnc(N(Cc2ccco2)C(=O)c2cccc(C#N)c2)s1`, the cell count in experiment [1] turned out to be 428. The inhibition in experiment [1] is 7.3% (inactive); in experiment [3], 11.7% (inactive); in experiment [7], -0.114% (inactive); in experiment [8], 5.23% (inactive). The inhibition of aggregation in experiment [2] is 9.6% (inactive). In addition, the values for the nuclei count in experiment [2] and in experiment [3] were 101% and 111%, respectively. Further, the fluorescence slope is -0.569 (inactive) in experiment [4] and 0.00607 (inactive) in experiment [6]. Also, the NADPH fluorescence slope in experiment [5] was -1.4e-05 (inactive).
Take `CCn1nnc(-c2ccccc2NC(=O)c2ccc(-n3cnnn3)cc2)n1`: the cell count in experiment [1] was 333. For the same compound, the inhibition in experiment [1] was -2.5% (inactive); in experiment [3] it was 1.4% (inactive); in experiment [7], 15.3% (inactive); in experiment [8] it was 15.5% (inactive). For the same compound, the inhibition of aggregation in experiment [2] was -19% (inactive). The results for the nuclei count in experiment [2] and in experiment [3] were 97.1% and 90.6%, respectively. Besides, the fluorescence slope in experiment [4] is -0.5 (inactive); in experiment [6], 0.00365 (inactive). The NADPH fluorescence slope in experiment [5] is -0.000135 (inactive).
For `COc1cccc(CNC(=O)C2CCN(S(=O)(=O)c3ccc(F)cc3)CC2)c1`, in experiment [1], the cell count came to 603. The inhibition in experiment [1] was 9.6% (inactive); in experiment [3], -47.8% (inactive); in experiment [7] it was 19.5% (inactive); in experiment [8] it was 20.1% (inactive). Also, in experiment [2], the inhibition of aggregation is 5.3% (inactive). Moreover, the nuclei count in experiment [2] amounted to 103%; in experiment [3], 123%. Further, the fluorescence slope in experiment [4] was -0.553 (inactive); in experiment [6], 0.00553 (inactive). The NADPH fluorescence slope in experiment [5] is -5.5e-05 (inactive).
For the compound `COc1cccc(C(=O)Nc2ccc(N(C)C)cc2)c1OC`, the cell count in experiment [1] came out at 718. Further, the inhibition in experiment [1] is 0.8% (inactive); in experiment [3], -79.8% (inactive); in experiment [7], -4.94% (inactive); in experiment [8], -69.6% (inactive). The inhibition of aggregation in experiment [2] is 1.4% (inactive). Besides, the nuclei count in experiment [2] came out at 104%; in experiment [3], 109%. Besides, the fluorescence slope in experiment [4] was -0.493 (inactive); in experiment [6] it was 0.00556 (inactive). Moreover, the NADPH fluorescence slope in experiment [5] is 1.7e-05 (inactive).
With `C/C(=C\c1cc(C(=O)O)c(C)o1)CO`, the cell count in experiment [1] was found to be 417. For the same compound, the inhibition is 5.1% (inactive) in experiment [1], 39.5% (inactive) in experiment [3], -6.67% (inactive) in experiment [7] and -4.63% (inactive) in experiment [8]. The inhibition of aggregation in experiment [2] is 4.9% (inactive). The values for the nuclei count in experiment [2] and in experiment [3] were 94.9% and 103%, respectively. Further, the fluorescence slope is -0.431 (inactive) in experiment [4] and 0.00423 (inactive) in experiment [6]. Besides, the NADPH fluorescence slope in experiment [5] is -0.00049 (inactive).
Consider `Cc1ccc(-n2nnnc2SCC(=O)N2CCc3ccccc3C2)cc1`, for which the cell count in experiment [1] stood at 526. The inhibition in experiment [1] is -10.2% (inactive); in experiment [3], -28.6% (inactive); in experiment [7], 8.66% (inactive); in experiment [8], 11% (inactive). The inhibition of aggregation in experiment [2] was -6.8% (inactive). Also, the nuclei count in experiment [2] turned out to be 104%; in experiment [3] it was 148%. Also, the fluorescence slope in experiment [4] was -0.49 (inactive); in experiment [6], 0.00503 (inactive). In experiment [5], the NADPH fluorescence slope is 8.4e-07 (inactive).
For `CS(=O)(=O)Nc1ccc(C(=O)NCc2ccco2)cc1`, in experiment [1], the cell count is 499. Besides, the inhibition in experiment [1] was -0.3% (inactive); in experiment [3], 11.9% (inactive); in experiment [7] it was 5.42% (inactive); in experiment [8] it was 16.9% (inactive). Further, in experiment [2], the inhibition of aggregation is 16.6% (inactive). Also, the nuclei count in experiment [2] is 60%; in experiment [3], 105%. The fluorescence slope was -0.571 (inactive) in experiment [4] and 0.00586 (inactive) in experiment [6]. In addition, the NADPH fluorescence slope in experiment [5] was 1.2e-06 (inactive).
With `CC(Oc1ccc2oc(-c3ccccc3)c(C(=O)O)c2c1)C(=O)O` (centres undefined), the cell count in experiment [1] is 371. Further, the inhibition in experiment [1] was 10.6% (inactive); in experiment [3], 27.6% (inactive); in experiment [7], 7.55% (inactive); in experiment [8], 16.2% (inactive). Besides, the inhibition of aggregation in experiment [2] is 9% (inactive). Moreover, the nuclei count in experiment [2] turned out to be 104%; in experiment [3], 89.9%. Further, the fluorescence slope in experiment [4] was -0.158 (inactive); in experiment [6] it was 0.00531 (inactive). Moreover, the NADPH fluorescence slope in experiment [5] is -5.4e-05 (inactive).
For the compound `CC(C)OC(=O)CSc1nnnn1-c1ccc2c(c1)OCCO2`, the cell count in experiment [1] came to 294. For the same compound, the inhibition in experiment [1] is -9.9% (inactive); in experiment [3], -0.1% (inactive); in experiment [7] it was -0.252% (inactive); in experiment [8] it was -97.9% (inactive). The inhibition of aggregation in experiment [2] is -2.7% (inactive). The nuclei count in experiment [2] worked out at 111%; in experiment [3], 118%. The values for the fluorescence slope in experiment [4] and in experiment [6] were -0.228 (inactive) and 0.00598 (inactive), respectively. Besides, the NADPH fluorescence slope in experiment [5] is -3.6e-05 (inactive).
Consider `COc1cccc(-n2c(C)nc3c(cnn3-c3ccc(Cl)cc3)c2=O)c1`, for which the cell count in experiment [1] is 238. The inhibition in experiment [1] was -6.4% (inactive); in experiment [3], -14.1% (inactive); in experiment [7] it was -4.02% (inactive); in experiment [8] it was 4.48% (inactive). Also, in experiment [2], the inhibition of aggregation is -13.4% (inactive). The values for the nuclei count in experiment [2] and in experiment [3] were 94.3% and 114%, respectively. In addition, the fluorescence slope in experiment [4] is -0.553 (inactive); in experiment [6] it was 0.00702 (inactive). Besides, in experiment [5], the NADPH fluorescence slope is 7.6e-06 (inactive).
In the case of `O=C(c1cccs1)c1cn(CC(=O)N2CCc3ccccc3C2)c2ccccc12`, in experiment [1], the cell count was 785. The inhibition in experiment [1] was -2.9% (inactive); in experiment [3] it was -137% (inactive); in experiment [7], 11.1% (inactive); in experiment [8], 8.88% (inactive). Further, the inhibition of aggregation in experiment [2] was -15.5% (inactive). Moreover, the nuclei count turned out to be 100% in experiment [2] and 123% in experiment [3]. Also, the fluorescence slope in experiment [4] was -0.519 (inactive); in experiment [6], 0.00668 (inactive). In experiment [5], the NADPH fluorescence slope was -3.8e-05 (inactive).
Consider `O=P(O)(O)c1ccccc1OCCOCCOc1ccccc1P(=O)(O)O`, for which, in experiment [1], the cell count turned out to be 311. For the same compound, the inhibition is -0.9% (inactive) in experiment [1], -21.3% (inactive) in experiment [3], 11.2% (inactive) in experiment [7] and 15.3% (inactive) in experiment [8]. For the same compound, the inhibition of aggregation in experiment [2] is 8% (inactive). Also, the nuclei count in experiment [2] stood at 60.2%; in experiment [3], 86.4%. The fluorescence slope in experiment [4] is -0.308 (inactive); in experiment [6] it was 0.00635 (inactive). Also, the NADPH fluorescence slope in experiment [5] is -5.3e-05 (inactive).
Turning to `CC(C)CNC(=O)c1ccccc1NC(=O)CN(c1ccc2c(c1)OCCO2)S(C)(=O)=O`, the cell count in experiment [1] amounted to 330. Also, the inhibition was 6% (inactive) in experiment [1], -0.7% (inactive) in experiment [3], 0.301% (inactive) in experiment [7] and 0.167% (inactive) in experiment [8]. Also, the inhibition of aggregation in experiment [2] is -12.9% (inactive). The nuclei count was 97.5% in experiment [2] and 105% in experiment [3]. Further, the fluorescence slope in experiment [4] is -0.574 (inactive); in experiment [6], 0.00389 (inactive). Further, the NADPH fluorescence slope in experiment [5] was 2.6e-05 (inactive).
Turning to `O=C(Nc1ccccc1)c1ccc(NCC2CCCO2)c(S(=O)(=O)N2CCOCC2)c1` (centres undefined), the cell count in experiment [1] worked out at 637. Also, the inhibition is -1.5% (inactive) in experiment [1], -99.7% (inactive) in experiment [3], 5.98% (inactive) in experiment [7] and 15.7% (inactive) in experiment [8]. Besides, the inhibition of aggregation in experiment [2] was 0.8% (inactive). For the same compound, the figures for the nuclei count in experiment [2] and in experiment [3] were 108% and 98.8%, respectively. The fluorescence slope in experiment [4] was -0.453 (inactive); in experiment [6], 0.00503 (inactive). Further, the NADPH fluorescence slope in experiment [5] was 1.2e-05 (inactive).
